For orientation: Kd means a measure of binding affinity in units of concentration.

The text below walks through data of article PMC3961564 (The Journal of investigative dermatology, 2013).

One test concerns FN-null fibroblasts. Kind of test: FN-null cell survival on CBD/14 with peptide in solution. The format is cell-based, mouse. The settings on record: serum-free DMEM, 1nM PDGF-BB, 3d, viable cells counted. In outline: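 Mouse FN-null fibroblasts were maintained in DMEM with 10% FBS. 96-well plates were precoated with 0.125μM GST-tagged CBD/14, blocked with 2% BSA for 2h and washed. Cells were seeded at 4,000/well for 4h at 37°C in serum-free DMEM, and BSA medium with soluble test compound ±1nM PDGF-BB was added. After 3d at 37°C, viable spread cells were counted in five 10x fields in three replicate wells (mean ± SD, n=15).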

In another test the test system is cell growth. The settings on record: RWRPK by itself; ref Hocking et al., 2008; cited from earlier work.
Test [1] deals with FN668-704, second half of anastellin, with cysteine at the C-terminus (human). Kind of test: radioligand binding.
A further test has as its target P3 (FN1853-1877) (human). As to the kind of experiment: radioligand binding.
The next test addresses P4 (FN2043-2076) (human). As to the kind of experiment: radioligand binding.
For test [2], the target named is anastellin (FN630-704) with a Cys-tag at the C-terminus (human). As to the kind of experiment: radioligand binding.
The target in test [3] is Recombinant PDGF-BB (platelet-derived growth factor-BB) (UniProt P01127). Kind of test: SPR. (In general: Surface plasmon resonance follows binding to a sensor surface in real time, without labels.)
Chain of Recombinant PDGF-BB (platelet-derived growth factor-BB) (P01127 82-190): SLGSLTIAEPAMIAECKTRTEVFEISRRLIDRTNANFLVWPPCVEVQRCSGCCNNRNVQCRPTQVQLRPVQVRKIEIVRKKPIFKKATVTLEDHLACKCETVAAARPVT
The target in test [4] is 125I-PDGF-BB (125I-radiolabeled platelet-derived growth factor-BB) (UniProt P01127 82-190, 125I label (site not stated)). Kind of test: radioligand binding.
Chain of 125I-PDGF-BB (125I-radiolabeled platelet-derived growth factor-BB) (UniProt P01127 82-190, 125I label (site not stated)) (P01127 82-190): as above

For RWRPK, the “FN-null cell survival on CBD/14, peptide in solution” value (“FN-null cell survival” below) with FN-null fibroblasts is listed as “does not collaborate with PDGF-BB”. In the test on cell growth, the “Cell growth” value is listed as “inhibits cell growth”. For the molecule “125I-PDGF-BB (125I-radiolabeled platelet-derived growth factor-BB) (from UniProt P01127 82-190) (ligand)”, the Kd in test [1] came to 80 nM; with P3 (FN1853-1877) (human), 87 nM; with P4 (FN2043-2076) (human), 56 nM; in test [2], 90 nM. For the molecule QPSHISKYILRWRPK [Peptide P5], the “FN-null cell survival” value in the test on FN-null fibroblasts was “promoted PDGF-BB survival signals”. On to “anastellin (FN630-704) with a Cys-tag at the C-terminus (domain or fragment)”, for which the Kd in test [3] is 22.9 nM.

QWNAPQPSHISKYILRWRPK [Peptide P11]: in the test with FN-null fibroblasts, the “FN-null cell survival” value is “promoted PDGF-BB survival signals”.

B1: P2 (FN680-704) (peptide)
peptide: QLISHQQYGHQEVTRFDFTTTSTST
As for B1, binding in test [4] was characterised by a dissociation constant (Kd) of 110 nM.

B2: P1 (FN634-658) (peptide)
peptide: QPSHISKYILRWRPKNSVGRWKEAT
With B2, binding in test [4] was put at a Kd of 250 nM.
